{"data": "Results from different studies", "gag-pol protease": "Gag-Pol polyprotein, protease (gag-pol, Human immunodeficiency virus type 1 group M subtype B, UniProt P04585)", "KCNH2": "Voltage-gated inwardly rectifying potassium channel KCNH2 (KCNH2, Homo sapiens, UniProt Q12809)", "CES1": "Liver carboxylesterase 1 (CES1, Homo sapiens, UniProt P23141)", "tlpQ": "tlpQ (Pseudomonas aeruginosa, UniProt Q9I0I4)", "F2": "Prothrombin (F2, Homo sapiens, UniProt P00734)"}
{"SMILES": "COc1ccc(S(=O)(=O)N(CC(C)C)C[C@@H](O)[C@H](Cc2ccccc2)NC(=O)O[C@H]2CCC[C@@]23CCO[C@@H](c2cc(OC)cc(OC)c2)C3)cc1", "target": "gag-pol protease", "assay": "enzyme activity, inhibitor", "endpoint": "Ki", "result": "0.0026 µM"}
{"SMILES": "CC1=C(O)C(=O)C=C2C1=CC=C1[C@@]2(C)CC[C@@]2(C)[C@@H]3C[C@](C)(C(=O)O)CC[C@]3(C)CC[C@]12C", "target": "Aldo-keto reductase family 1 member B10 (AKR1B10, Homo sapiens, UniProt O60218)", "assay": "binding, BLI", "endpoint": "Kd", "result": "2.41 µM"}
{"SMILES": "O=c1c2cc(Cl)ccc2[nH]c(=S)n1Cc1cccnc1", "target": "KCNH2", "assay": "ion current, inhibitor, patch clamp", "conditions": "pH 7.4", "endpoint": "IC50", "result": "> 10 µM"}
{"SMILES": "C=CCc1ccc(O)c(-c2cc(CC=C)ccc2O)c1", "target": "CES1", "assay": "enzyme activity, inhibitor", "endpoint": "IC50", "result": "0.39 µM"}
{"SMILES": "NC[C@H](O)c1ccc(O)c(O)c1", "target": "tlpQ", "assay": "binding, ITC", "endpoint": "Kd", "result": "> 1000 µM"}
{"SMILES": "COc1ccc(S(=O)(=O)N(CC(C)C)C[C@@H](O)[C@H](Cc2ccccc2)NC(=O)O[C@H]2CCC[C@@]23CCO[C@@H](c2cccc(OC)c2)C3)cc1", "target": "gag-pol protease", "assay": "enzyme activity, inhibitor", "endpoint": "Ki", "result": "1.08 µM"}
{"SMILES": "CC(=O)c1c(C)c2cnc(Nc3ccc(C4CCN(CCS(C)(=O)=O)CC4)cn3)nc2n(C2CCCC2)c1=O", "target": "KCNH2", "assay": "ion current, inhibitor", "endpoint": "IC50", "result": "> 30 µM"}
{"SMILES": "N=C(N)NCCC[C@H](NC(=O)[C@H](Cc1ccccc1)NC(=O)[C@H](CCC(N)=O)NC(=O)OCc1ccccc1)C(=O)c1nccs1", "target": "F2", "assay": "cell-free assay", "endpoint": "Ki", "result": "0.994 µM"}
{"SMILES": "COc1ccc(S(=O)(=O)N(CC(C)C)C[C@@H](O)[C@H](Cc2ccccc2)NC(=O)O[C@@H]2CCC[C@@]23CCO[C@@H](c2ccccc2OC)C3)cc1", "target": "gag-pol protease", "assay": "enzyme activity, inhibitor", "endpoint": "Ki", "result": "0.0167 µM"}
{"SMILES": "CCOC(=O)c1ccc(OC(=O)CCCCCN=C(N)N)cc1", "target": "Kallikrein-14 (Homo sapiens, UniProt Q9P0G3)", "assay": "enzyme activity, inhibitor", "endpoint": "IC50", "result": "0.641 µM"}
{"SMILES": "Cn1c(=O)n(CCCCN2CCC3(CC2)OCc2ccccc23)c2ccccc21", "target": "Sodium-dependent dopamine transporter (Slc6a3, Rattus norvegicus, UniProt P23977)", "assay": "ligand displacement, radioligand", "conditions": "cell membranes", "endpoint": "Ki", "result": "0.311 µM"}
{"SMILES": "CS(=O)(=O)N[C@@H](CCC(N)=O)C(=O)N[C@@H](Cc1ccccc1)C(=O)N[C@@H](CCCNC(=N)N)C(=O)c1nccs1", "target": "F2", "assay": "cell-free assay", "endpoint": "Ki", "result": "> 10 µM"}
{"SMILES": "COc1c2c(cc3c1-c1c(cc4c(c1OC)OCO4)C[C@H](C)[C@H](C)C3)OCO2", "target": "CES1", "assay": "enzyme activity, inhibitor", "endpoint": "IC50", "result": "1.4 µM"}
{"SMILES": "NCCCCNCCCN", "target": "tlpQ", "assay": "binding, ITC", "endpoint": "Kd", "result": "0.12 µM"}
